Measured values published in ChEMBL document CHEMBL1147939, “Synthesis and biological evaluation of new 3-substituted indole derivatives as potential anti-inflammatory and analgesic agents” (2007).

Legend:
Format in all cases: functional
[1] = system: Mus musculus; experiment: Antiinflammatory activity in Swiss mouse assessed as inhibition of carrageenan-induced hind paw oedema at 70 mg/kg, po after 4 hrs
How it was run: (§1)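 Swiss mice (20–30 g), six per group; oral dosing, test agents in distilled water, reference in 5% sodium bicarbonate, saline controls. Oedema induced by subplantar injection of 50 µL 1% carrageenan in saline into right hind paw. Paw size measured before and 4 h after carrageenan. % oedema inhibition calculated versus saline control group's % oedema formation. Mean ± SE; one-way ANOVA, Duncan's test.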

[2] = system: Mus musculus; experiment: Antinociceptive activity in Swiss mouse assessed as inhibition of acetic-acid induced writhing at 70 mg/kg, po after 30 mins by Koster test
How it was run: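 Koster writhing test in Swiss mice (20–30 g), six per group. Oral dosing, test agents in distilled water, reference in 5% sodium bicarbonate. After 60 min, 0.6% acetic acid given ip (0.2 mL/mouse). Writhes counted over 30 min. % change versus saline control group. Mean ± SE; one-way ANOVA, Duncan's test.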

[3] = system: Mus musculus; experiment: Effect on thermal pain in Swiss mouse at 70 mg/kg, po after 1 hr by hot plate test
How it was run: (§2)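 Hot-plate at 52 °C, 60 s cut-off, Swiss mice, six per group. Latency to paw licking or jumping recorded before and 1 h after oral dosing (test agents in distilled water, reference in 5% sodium bicarbonate). % change from basal latency. Mean ± SE; one-way ANOVA, Duncan's test.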

[4] = system: Mus musculus; experiment: Antiinflammatory activity in Swiss mouse assessed as inhibition of carrageenan-induced hind paw oedema at 70 mg/kg, po after 4 hrs relative to indomethacin
How it was run: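 Carrageenan paw oedema in Swiss mice, six per group, 70 mg/kg orally in distilled water; 50 µL 1% carrageenan subplantar, paw measured at 0 and 4 h. Potency expressed as ratio of the compound's percentage change to that of the indomethacin group (35 mg/kg in 5% sodium bicarbonate).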

[5] = system: Mus musculus; experiment: Antinociceptive activity in Swiss mouse assessed as inhibition of acetic-acid induced writhing at 70 mg/kg, po after 30 mins by Koster test relative to indomethacin
How it was run: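 Acetic acid writhing in Swiss mice, six per group: 70 mg/kg orally in distilled water, 0.6% acetic acid ip 60 min later, writhes counted over 30 min. Potency is the ratio of % change to that of the indomethacin group (35 mg/kg).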

[6] = system: Mus musculus; experiment: Effect on thermal pain in Swiss mouse at 70 mg/kg, po after 1 hr by hot plate test relative to indomethacin; parameters: unit not given here
How it was run: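 Hot-plate at 52 °C (60 s cut-off), Swiss mice, six per group. Latency to licking or jumping measured before and 1 h after 70 mg/kg orally. Potency is the ratio of % change from basal to that of the indomethacin group (35 mg/kg).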

[7] = system: Mus musculus; experiment: Antiinflammatory activity in Swiss mouse assessed as inhibition of carrageenan-induced hind paw oedema at 35 mg/kg, po after 4 hrs; how it was run: as §1
[8] = system: Mus musculus; experiment: Antinociceptive activity in Swiss mouse assessed as inhibition of acetic-acid induced writhing at 35 mg/kg, […] by Koster test; parameters: scale not given: the % may be the effect or the level left; conditions: route oral
[9] = system: Mus musculus; experiment: Effect on thermal pain in Swiss mouse at 35 mg/kg, po after 1 hr by hot plate test; how it was run: as §2

Compound	inhibition in vivo at 70 mg/kg [1] [%]	percent change in writhing count versus control [2] [%]	Activity [3] [%]	Activity [4]	Activity [5]	Activity [6]	inhibition in vivo at 35 mg/kg [7] [%]	Activity [8] [%]	Activity [9] [%]
CC(=O)C1=NN(c2ccc(C)cc2)/C(=C(\C#N)C(=O)c2c[nH]c3ccccc23)S1	-32.7	-57.8	21	1.1 ratio (fold of indomethacin)	0.7 ratio to indomethacin	0.9			
COc1ccc2c(c1)c(CC(=O)O)c(C)n2C(=O)c1ccc(Cl)cc1 [INDOMETHACIN]							-29.9	-80.7	22.6
CCOC(=O)C1=NN(c2ccccc2)/C(=C(\C#N)C(=O)c2c[nH]c3ccccc23)S1	-5.5	-61.7	9.6	0.2 ratio (fold of indomethacin)	0.76 ratio to indomethacin	0.4			
CCOC(=O)C1=NN(c2ccc(Cl)cc2)/C(=C(\C#N)C(=O)c2c[nH]c3ccccc23)S1	-19.1	-76	9.9	0.6 ratio (fold of indomethacin)	0.9 ratio to indomethacin	0.4			
N#C/C(=N\Nc1nc2ccccc2[nH]1)C(=O)c1c[nH]c2ccccc12	-25.5	-63.2	8.6	0.9 ratio (fold of indomethacin)	0.78 ratio to indomethacin	0.4			
N#C/C(C(=O)c1c[nH]c2ccccc12)=C(\S)Nc1ccccc1	-28	-64.1	24.2	0.9 ratio (fold of indomethacin)	0.79 ratio to indomethacin	1.1			
N#C/C(C(=O)c1c[nH]c2ccccc12)=C1/SCC(=O)N1c1ccccc1	-7.7	-60.9	76.5	0.3 ratio (fold of indomethacin)	0.75 ratio to indomethacin	3.4			
CCOC(=O)C1=NN(c2ccc(C)cc2)/C(=C(\C#N)C(=O)c2c[nH]c3ccccc23)S1	-11.5	-77.5	11.4	0.4 ratio (fold of indomethacin)	0.96 ratio to indomethacin	0.5			
CC(=O)c1sc(Nc2ccccc2)c(C#N)c1-c1c[nH]c2ccccc12	-44.4	-68.6	11.2	1.5 ratio (fold of indomethacin)	0.85 ratio to indomethacin	0.5			
N#C/C(=N\Nc1cc(-c2ccccc2)n[nH]1)C(=O)c1c[nH]c2ccccc12	-13.1	-62.5	28.3	0.4 ratio (fold of indomethacin)	0.77 ratio to indomethacin	1.3			
N#C/C(C(=O)c1c[nH]c2ccccc12)=C1/SC(c2ccccc2)=NN1c1ccccc1	-31	-35.3	27.3	0.9 ratio (fold of indomethacin)	0.4 ratio to indomethacin	1.2			
CC(=O)C1=NN(c2ccc(Cl)cc2)/C(=C(\C#N)C(=O)c2c[nH]c3ccccc23)S1	-15	-45.7	69.6	0.5 ratio (fold of indomethacin)	0.57 ratio to indomethacin	3.1			
CC(=O)C1=NN(c2ccccc2)/C(=C(\C#N)C(=O)c2c[nH]c3ccccc23)S1	-21.9	-71.6	2.4	0.6 ratio (fold of indomethacin)	0.88 ratio to indomethacin	0.1			
